Hits are enriched below; roughly 2.5% of the tested compounds scored in any of these assays.
ABHD4 inh: ABHD4 inhibitors, primary screen, biochemical, fluorescence polarization, mouse | 370,000 tested, 0.54% active | inhibition, % at 8.92 µM | purified mABHD4, FP-Rh probe fluorescence polarization | (Lyso)-N-acylphosphatidylethanolamine lipase (Mus musculus), Q8VD66;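 active = inhibition exceeding the mean over every tested compound plus 3 SD, cut at about 30% in these data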;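 note: 0% = plate median of compound wells and 100% = S159A mutant with DMSO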
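Test system: mABHD4 protein | Buffer or medium: HEPES pH 7.0 buffer, 150 mM NaCl, 0.01% Pluronic F-127 | Probe or stimulus: FP-Rh fluorescent activity-based probe, added after compound pre-incubation | Timing: Pre-incubation 45 min, probe exposure 60 min, at 25 °C | Technique: Fluorescence polarization, excitation 525 nm, emission 598 nm, BODIPY TMR filters | Repeats: Single well per compound (singlicate)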
TCR-CD3 inh: inhibitors of human TCR-CD3 interaction, primary screen, biochemical, fluorescence, TAMRA-labeled TCR probe; inhibition, % at 9.4 µM; 360,000 tested, 0.37% active; in the data active = inhibition above about 19%;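 note: recombinant mutant TCR 2C K166C tagged with TAMRA read by polarization; 0% = receptor in buffer alone and 100% = receptor with positive control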
SIAE primary: human SIAE inhibitors, primary screen, biochemical, fluorescence polarization, FP-Rh probe, 1536-well HTS. Sialate O-acetylesterase (Homo sapiens), Q9HAT2. SIAE FP-Rh probe binding. inhibition, % at 9.66 µM. 370,000 tested, 0.69% active;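 active = inhibition above a cutoff: mean of compounds within the control limits plus 3 SD of those, cut at about 17% in these data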;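 note: 0% = plate median of compound wells and 100% = probe without SIAE protein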
PRMT1 FP inh: PRMT1 methyltransferase inhibitors, primary screen, biochemical, fluorescence polarization. AID 652257, 2013. inhibition, % at 2.79 µM. Protein arginine N-methyltransferase 1 (Homo sapiens), Q99873. 370,000 tested, 1.3% active. recombinant PRMT1, activity-based probe fluorescence polarization;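 active = inhibition above about 21% made by adding two undisclosed values, limit read from the data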
Target sequence (Q99873 whole entry, looked up): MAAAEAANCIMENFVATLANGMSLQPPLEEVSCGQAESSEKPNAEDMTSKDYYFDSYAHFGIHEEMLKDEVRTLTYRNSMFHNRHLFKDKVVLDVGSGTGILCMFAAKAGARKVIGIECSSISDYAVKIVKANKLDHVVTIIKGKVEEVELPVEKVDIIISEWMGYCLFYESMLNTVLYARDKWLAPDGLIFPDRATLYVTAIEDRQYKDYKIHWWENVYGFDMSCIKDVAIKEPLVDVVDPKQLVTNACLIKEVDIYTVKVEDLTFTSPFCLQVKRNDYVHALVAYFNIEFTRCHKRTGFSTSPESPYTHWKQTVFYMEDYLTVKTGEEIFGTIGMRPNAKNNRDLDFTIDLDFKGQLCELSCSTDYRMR
HTRA1 inh: HTRA1 serine protease inhibitors, primary screen, biochemical, fluorescence polarization, HTS; recombinant HTRA1, FP-rhodamine activity-based probe; 340,000 tested, 0.5% active; AID 504803, 2011; inhibition, % at 5.96 µM; Q92743; in the data active = inhibition above about 36%;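 note: 0% = enzyme with DMSO and 100% = wells lacking enzyme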
mABHD4 conf: ABHD4 inhibitors, retest, confirmation, biochemical, fluorescence polarization, mouse | shares compounds with ABHD4 inh | purified mABHD4, FP-Rh probe fluorescence polarization | inhibition, % at 8.92 µM | 1,800 tested, 55% active | AID 720658, 2013;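 active = mean inhibition across replicates above the hit cutoff set in the primary screen, cut at about 30% in these data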;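 note: 0% = wild-type ABHD4 with DMSO and 100% = catalytically dead S159A mutant with DMSO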
An asterisk follows results filed as active; . = no result shown; ! = not active in a repeat.

SMILES	ABHD4 inh	TCR-CD3 inh	SIAE primary	PRMT1 FP inh	HTRA1 inh	mABHD4 conf
CC(=O)Nc1cccc(C(=O)OC(C)C(=O)N2CCc3ccccc32)c1 (stereo unspecified)	1.7	1.5	0.5	-4.6	1.8	.
O=C(N=Nc1c(O)[nH]c2ccc([N+](=O)[O-])cc12)c1ccccc1Cl	6.6	1.9	-1.7	3.9	-4.2	.
CC(=O)Nc1ccc(-c2cc(N)n(-c3ccccc3)n2)cc1	-10.5	3.2	-10.9	-2.4	-0.5	.
COc1ccc(CCNC2CC(=O)N(C)C2=O)cc1OC (stereo unspecified)	8.2	1.1	-2.0	6.5	-7.4	.
Cc1ccc(S(=O)(=O)Nc2ccccc2)cc1[N+](=O)[O-]	-1.6	3.3	-4.4	-2.0	0.6	.
NC(=O)c1ccc(NC(=O)COC(=O)c2ccccc2SCC(=O)N2CCCC2)cc1	3.6	7.7	-1.9	9.3	2.0	.
Cc1nn(-c2ccccc2)c(N2CCCC2)c1/C=N/NC(=S)Nc1ccccc1C(F)(F)F	54.1*	-2.3	5.8	-0.9	-1.9	57.5*
CC1C(=O)N2CCCc3cc(NC(=O)c4ccccc4C(F)(F)F)cc1c32 (stereo unspecified)	-1.5	7.2	5.5	2.2	0.4	.
CCCCC(=O)Nc1ccc(N2CCN(C(=O)CC)CC2)cc1	4.5	2.8	-5.6	-3.6	2.4	.
O=C1C=C(Nc2ccccc2C(=O)O)c2ccccc2C1=O	44.0*	1.9	7.3	13.1	25.5	53.0*
Cc1ccc(Nc2nc(NCCO)c3ccccc3n2)cc1C	35.1*	-3.4	-4.2	-3.9	5.4	78.0*
CC[C@@H](C)[C@H](CNC)NC[C@@H](Cc1cccc2ccccc12)NCCc1cccc(C(F)(F)F)c1	49.5*	0.4	0.3	-1.6	-7.4	50.8*
Nc1[nH]n2c(=O)c3c(nc2c1N=Nc1ccc(Cl)cc1)CCCC3	31.0*	2.6	6.6	-1.6	3.8	33.5*
Cc1ccc(S(=O)(=O)N2CCCc3nc(-c4ccc(F)cc4)ccc32)cc1	-2.4	0.1	-2.6	-4.5	.	.
Nc1[nH]c(C(=O)c2ccc(Br)cc2)c(-c2ccc(F)cc2)c1C(=O)NCCc1c[nH]c2ccccc12	32.8*	-0.7	5.8	4.6	.	26.3
COc1cc(/C=N/Nc2cccc3cccnc23)cc(OC)c1O	31.6*	5.3	-1.8	7.6	15.1	32.7*
O=C(O)c1cccc(NN=C2c3ccccc3-c3ccccc32)c1	56.4*	3.1	-7.6	11.7	-7.6	49.1*
CCOC(=O)c1nnsc1N	4.1	0.1	-5.3	-1.5	4.3	.
Cc1cc(C)n(CC(=O)Nc2ccc3c(c2)OCO3)c(=O)c1C#N	31.0*	2.1	4.1	-1.2	-5.0	-8.4
Nc1ncnc2c1ncn2[C@@H]1O[C@H](C(=O)N2CCN(c3nc4ccccc4o3)CC2)[C@@H](O)[C@H]1O	1.1	-4.3	0.9	12.2	.	.
CCCCNc1c(-c2ccc(SC3CCCCC3)cc2)nc2cnccn12	33.8*!	1.1	13.8	11.0	-17.2	14.2
COc1cc([N+](=O)[O-])cc(/C=N/NC(=O)C(C)Nc2cccc3ccccc23)c1O (stereo unspecified)	33.3*	1.7	9.5	-1.6	19.1	38.9*
CCN(CC)c1ccc(/C=C/c2ccc3ccc(OC)cc3[n+]2CC)cc1	-232.7	-25.1	-143.8	0.4	-86.8	.
CCOc1ccccc1C1C(C(N)=O)=C(C)Nc2nc(CCCO)nn21 (stereo unspecified)	31.3*	-5.0	-3.9	1.1	-7.2	8.2
Cc1ccc(OCCC(=O)OCC(=O)Nc2ccc(C)cc2Cl)cc1	-19.0	-4.7	-6.7	5.9	-1.2	.
SMILES	ABHD4 inh	TCR-CD3 inh	SIAE primary	PRMT1 FP inh	HTRA1 inh	mABHD4 conf
COc1cc2c(cc1OC)CSC1C(=O)N(C)C(SC2)C(=O)N1C	1.6	.	-0.1	2.7	.	.
Cc1oc(-c2cccc(Cl)c2)nc1CS(=O)(=O)CC(=O)NCCN1CCOCC1	-0.9	4.6	3.1	-3.6	0.2	.
CC1(C)CC(=O)C=C(Nc2ccc(C(=O)O)c(O)c2)C1	32.4*	3.4	8.5	10.0	-2.3	-2.1
O=C(NNc1ccccn1)C(=O)NNS(=O)(=O)c1ccc(F)cc1	35.6*	4.3	7.2	-2.1	2.4	29.9*
COc1ccc(CCNc2ccc(C(=O)O)cc2[N+](=O)[O-])cc1OC	45.1*	7.0	5.4	-2.1	-16.6	43.2*
CCCCNc1c(-c2ccc(OC)c(SC3CCCCC3)c2)nc2cnccn12	.	.	.	.	-2.5	.
C/C(=N\Nc1cc(C)nc(-c2ccccc2O)n1)c1ccccc1	-8.1	-2.2	-8.1	-1.9	-26.1	.
N#C/C(=C(/O)c1ccc(-c2cccc([N+](=O)[O-])c2)o1)c1nc2ccccc2s1	31.2*	0.4	9.3	7.2	3.6	56.0*
C=CCOc1ccc(C(c2c(C(=O)O)[nH]c3ccccc23)c2c(C(=O)O)[nH]c3ccccc23)cc1	55.3*	4.7	2.2	2.7	10.2	52.8*
CC(C)(C)c1ccc(-c2csc(N3CCC(C(N)=O)CC3)n2)cc1	34.7*	.	3.6	2.0	.	37.1*
Cc1ccc(N2C(N)=C(C#N)C(c3cccs3)C3=C2CC(C)(C)CC3=O)cc1 (stereo unspecified)	-6.7	-14.1	-1.6	2.6	-13.5	.
O=C(CCNS(=O)(=O)c1ccccc1C(F)(F)F)NNC(=O)C1COc2ccccc2O1 (stereo unspecified)	41.5*	-2.2	3.3	-2.3	-3.5	-0.9
CCCCC1CC(CSc2ncn[nH]2)OC1=O (stereo unspecified)	79.2*	0.6	4.8	1.0	2.5	-13.4
Cc1cccnc1C1=NOC(Cc2ccccc2)C(=O)N1CCOc1ccc(F)cc1 (stereo unspecified)	-10.5	1.3	-2.9	0.9	.	.
Oc1ccc2ccccc2c1C=NNc1ccccn1	35.5*	0.9	7.0	4.2	10.7	29.1
Cn1c(N)c(C(=O)COC(=O)c2nc(Cl)ccc2Cl)c(=O)n(C)c1=O	-4.1	7.0	1.3	-1.1	1.6	.
O=C(O)c1cc(NN=C2c3ccccc3-c3ccccc32)ccc1Cl	38.9*	6.9	1.9	6.4	-16.5	44.8*
O=C(CSc1nncc(=O)[nH]1)NC1CCCCC1	1.8	7.8	2.0	-3.2	10.8	.
Cc1ccc(NC(=S)NCC2CCN(C(C)c3ccccc3)C2)cc1 (stereo unspecified)	3.0	4.1	8.2	-0.7	-10.2	.
COc1ccc(CCC(=O)OCc2csc(CC(=O)Nc3ccccc3C)n2)cc1	35.7*	1.0	-4.3	-3.2	-10.1	18.5
